According to ChEMBL document CHEMBL1125600, “Sulfonylbenzoyl-nitrostyrenes: potential bisubstrate type inhibitors of the EGF-receptor tyrosine protein kinase” (J Med Chem, 1991):

What was measured:
[1] = molecular target: Tyrosine-protein kinase ABL (Homo sapiens, UniProt P00519+P42684); experiment: Inhibition of recombinant v-Abl tyrosine kinase.; format: protein assay
In short: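 The reaction contained 20 mM Tris pH 7.5, 10 mM MgCl2, 10 µM [γ-32P]ATP and about 50 ng enzyme. Compounds were in DMSO. Reactions were stopped with trichloroacetic acid and aliquots were spotted on P81 paper.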

[2] = molecular target: Epidermal growth factor receptor (Homo sapiens, UniProt P00533); experiment: Inhibition of the epidermal growth factor receptor expressed in A431 cell line
[3] = Inhibition of the protein kinase C.
[4] = Antiproliferative activity tested by using EGF- stimulated cellular proliferation of balb/MK mouse epidermal keratinocytes (balb/MK cells)

Chain of Epidermal growth factor receptor (P00533 whole entry): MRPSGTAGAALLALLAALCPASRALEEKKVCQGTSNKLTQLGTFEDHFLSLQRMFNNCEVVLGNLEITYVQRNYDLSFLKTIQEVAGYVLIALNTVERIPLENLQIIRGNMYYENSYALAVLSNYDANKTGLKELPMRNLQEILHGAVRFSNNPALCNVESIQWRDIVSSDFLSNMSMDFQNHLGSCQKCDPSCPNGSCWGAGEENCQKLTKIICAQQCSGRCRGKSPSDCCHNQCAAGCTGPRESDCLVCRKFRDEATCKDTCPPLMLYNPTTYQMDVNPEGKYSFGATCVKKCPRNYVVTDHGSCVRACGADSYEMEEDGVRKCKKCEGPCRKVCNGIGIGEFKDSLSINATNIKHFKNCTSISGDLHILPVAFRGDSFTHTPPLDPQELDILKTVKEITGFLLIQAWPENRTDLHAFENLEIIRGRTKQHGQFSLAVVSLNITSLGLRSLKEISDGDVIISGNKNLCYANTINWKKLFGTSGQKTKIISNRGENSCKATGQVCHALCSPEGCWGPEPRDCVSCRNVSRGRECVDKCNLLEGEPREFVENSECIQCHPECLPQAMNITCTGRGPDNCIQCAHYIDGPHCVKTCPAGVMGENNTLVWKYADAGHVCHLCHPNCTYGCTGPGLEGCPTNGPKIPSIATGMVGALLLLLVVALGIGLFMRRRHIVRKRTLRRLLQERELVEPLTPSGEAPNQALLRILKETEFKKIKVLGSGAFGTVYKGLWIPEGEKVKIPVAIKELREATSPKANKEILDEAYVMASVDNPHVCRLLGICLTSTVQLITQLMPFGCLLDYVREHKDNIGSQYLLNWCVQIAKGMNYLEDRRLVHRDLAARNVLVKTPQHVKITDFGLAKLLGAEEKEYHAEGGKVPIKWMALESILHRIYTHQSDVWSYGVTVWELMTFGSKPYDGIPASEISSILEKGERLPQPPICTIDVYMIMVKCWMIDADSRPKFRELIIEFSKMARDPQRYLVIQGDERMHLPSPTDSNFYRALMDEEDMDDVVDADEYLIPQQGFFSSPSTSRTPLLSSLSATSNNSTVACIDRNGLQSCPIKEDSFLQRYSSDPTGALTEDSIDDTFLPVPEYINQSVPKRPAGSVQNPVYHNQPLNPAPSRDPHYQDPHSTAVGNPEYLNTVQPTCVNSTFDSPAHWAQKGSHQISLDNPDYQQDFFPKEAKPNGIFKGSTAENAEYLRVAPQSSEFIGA

| SMILES | IC50 [1] [µM] | IC50 [2] [µM] | IC50 [3] [µM] | IC50 [4] [µM] |
| --- | --- | --- | --- | --- |
| CC(C)(C)NC(=O)c1ccc(S(=O)(=O)Oc2ccc(/C=C/[N+](=O)[O-])cc2)cc1 | > 100 | 1.3 | 340 | 2.1 |
| CCCCNC(=O)c1ccc(S(=O)(=O)Oc2ccc(/C=C/[N+](=O)[O-])cc2)cc1 | > 100 | 4.8 | > 500 | 3.8 |
| O=C(O)c1ccc(S(=O)(=O)Oc2ccc(/C=C/[N+](=O)[O-])cc2)cc1O | 27 | 0.054 | 500 | > 50 |
| CCCCNC(=O)c1ccc(S(=O)(=O)Oc2ccc(C=O)cc2)cc1 | – | > 100 | – | > 50 |
| NCCNC(=O)c1ccc(S(=O)(=O)Oc2ccc(/C=C/[N+](=O)[O-])cc2)cc1 | 5 | 5.4 | 60 | 32 |
| COc1cc(/C=C/[N+](=O)[O-])ccc1O | > 100 | 7.9 | > 500 | 3.5 |
| C[C@@H](NC(=O)c1ccc(S(=O)(=O)Oc2ccc(/C=C/[N+](=O)[O-])cc2)cc1)C(=O)N[C@H](C)C(=O)NCCN | 15 | 17 | 250 | > 50 |
| O=[N+]([O-])/C=C/c1ccc(O)c(O)c1 | 100 | 8.8 | > 500 | 2.9 |
| C[C@@H](NC(=O)c1ccc(S(=O)(=O)Oc2ccc(/C=C/[N+](=O)[O-])cc2)cc1)C(=O)N[C@H](C)C(=O)OC(C)(C)C | > 100 | 40 | > 450 | 2.7 |
| COc1cc(/C=C/[N+](=O)[O-])ccc1OS(=O)(=O)c1ccc(C(=O)OC[C@H]2O[C@@H](n3cnc4c(N)ncnc43)[C@H](O)[C@@H]2O)cc1 | 100 | 0.5 | 10 | 45 |
| CC(C)(C)OC(=O)NCCNC(=O)c1ccc(S(=O)(=O)Oc2ccc(/C=C/[N+](=O)[O-])cc2)cc1 | > 100 | 1.4 | 320 | 4.8 |
| CNC(=O)c1ccc(S(=O)(=O)Oc2ccc(/C=C(\C)[N+](=O)[O-])cc2OC)cc1 | – | 4 | > 500 | 2.1 |
| O=C(O)c1ccc(S(=O)(=O)Oc2ccc(/C=C/[N+](=O)[O-])cc2)c(O)c1 | 100 | 0.31 | > 500 | > 50 |
| C/C(=C\c1ccc(O)c(O)c1)[N+](=O)[O-] | 100 | 9.4 | > 500 | 2.1 |
| COc1cc(/C=C/[N+](=O)[O-])ccc1OS(=O)(=O)c1ccc(C(=O)O)cc1 | 40 | 2.8 | > 500 | 35 |
| C[C@@H](NC(=O)[C@@H](C)NC(=O)c1ccc(S(=O)(=O)Oc2ccc(/C=C/[N+](=O)[O-])cc2)cc1)C(=O)O | 35 | 7 | > 100 | > 50 |
| COC(=O)c1ccc(S(=O)(=O)Oc2ccc(/C=C/[N+](=O)[O-])cc2)cc1 | > 100 | 1.5 | > 500 | 12 |
| COC(=O)c1ccc(S(=O)(=O)Oc2ccc(/C=C/[N+](=O)[O-])cc2)cc1O | > 100 | 1.8 | – | 5.7 |
| CNC(=O)c1ccc(S(=O)(=O)Oc2ccc(/C=C/[N+](=O)[O-])cc2)cc1 | 35 | 0.4 | 290 | 5.2 |
| C[C@@H](NC(=O)c1ccc(S(=O)(=O)Oc2ccc(/C=C/[N+](=O)[O-])cc2)cc1)C(=O)N[C@H](C)C(=O)NCCNC(=O)OC(C)(C)C | – | > 50 | > 500 | > 50 |
| O=[N+]([O-])/C=C/c1ccc(O)cc1 | > 100 | 10.1 | > 500 | 4.8 |
| O=C(O)c1ccc(S(=O)(=O)Oc2ccc(/C=C/[N+](=O)[O-])cc2)cc1 | 100 | 1 | > 500 | > 50 |
| Nc1ncnc2c1ncn2[C@@H]1O[C@H](COC(=O)c2ccc(S(=O)(=O)Oc3ccc(/C=C/[N+](=O)[O-])cc3)cc2)[C@@H](O)[C@H]1O | > 100 | 0.6 | 13 | 61 |
